Autophagy HCS – autophagy modulation, high-content screen; MEF GFP-LC3 puncta imaging; test concentration mostly 10 µM; calls only at 10 µM (by protocol); 190,000 compounds, 0.98% hits; AID 463193;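 active means percentage of spot-positive cells more than 3 SD above its plate mean, without a fluorescence outlier flag or 80% toxicity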;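 further: spot-positive cell cutoff set from DMSO-treated cells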
Dynein transport – blocks dynein driven cargo transport along microtubules. 3617.4 mouse cells, GR-EGFP nuclear translocation imaging; test concentration mostly 20 µM; stimulated with dexamethasone, 1 µM; hits give low values. z-score, hits read low. 220,000 compounds, 0.47% hits. AID 1381;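 active means plate z-score of nuclear minus cytoplasmic receptor signal below a set negative limit, without overly bright fluorescence or cell loss, cut at about -3.5 in these data, passing the limit was not always enough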;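 further: z-score of nuclear minus cytoplasmic ring GR-EGFP intensity difference per well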
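Also added – dexamethasone, 1.0 µM final · Buffer or medium – tet-free, stripped-serum medium · Schedule – induction 48 h, compound 1 h, agonist 30 min · Detection – formaldehyde fixation, Hoechst nuclear stain, 10x automated fluorescence imaging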
Ins promoter up – MIN6 insulin promoter up-regulation | MIN6 insulin promoter-GFP reporter, high-content imaging; hits give high values | z-score at 5 µM | 190,000 compounds, 0.3% hits | AID 1625;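 active means z-score above 3 at 5 µM with at least 500 cells counted in the well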
INS promoter inh – TRM-6 insulin promoter activity inhibition; inhibition, % at 2 µM; 130,000 compounds, 0.9% hits; TRM-6 cells (human fetal islet line), insulin promoter-eGFP reporter, imaging; reporter expression induced with tamoxifen;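 active means inhibition above the mean plus 3 SD, with well images judged a real hit on visual review, cut at about 60% in these data, passing the limit was not always enough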
PERK inhibitor – human PERK inhibition, primary cell-based screen. Q9NZJ5. CHO PERK-DD fusion, SEAP luminescence translation reporter. inhibition, % at 5.6 µM. 220,000 compounds, 0.17% hits. AID 1416;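 active means inhibition above the mean inhibition of all tested compounds plus 3 SD, set separately per screening campaign, cut at about 2.9% in these data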;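 further: PERK kinase domain activated by AP20187 dimerizer at 100 nM; 0% = DMSO with dimerizer and 100% = rapamycin at 8.4 µM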
The depositor's hits bear a star. The list is not random: actives were taken first. Their share in the collection is about 2.1%.

`CCCCC(=O)Nc1ccc(N2CCN(C(=O)CC)CC2)cc1` gave Autophagy HCS inactive, Dynein transport 0.135, INS promoter inh 5.6 and PERK inhibitor 0.2.
O=C1C2C3C=CC(O3)C2C(=O)N1CC(O)c1ccccc1 (stereo not given) was read as Autophagy HCS inactive, Dynein transport -0.958, Ins promoter up -0.4, INS promoter inh -27.3 and PERK inhibitor 1.1.
For COc1cc(/C=C\C(=O)NCc2ccc3[nH]c(C)cc3c2)cc(OC)c1OC the results were Autophagy HCS inactive, Dynein transport -0.427, Ins promoter up 0.3, INS promoter inh 65.8* and PERK inhibitor 0.6.
For Cc1nn(C)c(C)c1NC(=O)c1ccnn1C the results were Autophagy HCS inactive, Dynein transport -0.627, Ins promoter up 0.55, INS promoter inh 72.2* and PERK inhibitor 1.0.
COc1ccc(CCNc2cc(N3CCN(C(=O)c4ccc(C)cc4)CC3)ccc2[N+](=O)[O-])cc1OC was read as Autophagy HCS inactive, Dynein transport -0.537, Ins promoter up -1.91, INS promoter inh 43.8 and PERK inhibitor 0.1.
`CCOC(=O)c1c(-c2ccccc2)oc2cc(CN(C)C)c(O)c(CN(C)C)c12` gave Autophagy HCS active, Dynein transport -1.11, INS promoter inh -100.0 and PERK inhibitor -0.9.
`O=C(CCN1CCCCCC1)c1ccccc1` gave Autophagy HCS inactive, Dynein transport -3.05, Ins promoter up -0.01, INS promoter inh -13.5 and PERK inhibitor 1.3.
`Cc1ccc(C)c(OCC(=O)N/N=C\c2cccn2C)c1` gave Autophagy HCS inactive, Dynein transport -0.573, Ins promoter up -0.89, INS promoter inh -60.0 and PERK inhibitor 0.1.
COc1cc(CN2CCN(Cc3ccc(C)cc3)C(CCO)C2)ccc1O (stereo not given) was read as Autophagy HCS inactive, Dynein transport 0.553, INS promoter inh 78.3* and PERK inhibitor 0.1.
`Cc1ccc(C2=Nc3ccccc3N=C(C(Cl)Cl)C2)cc1` gave Autophagy HCS inactive, Dynein transport 0.409, INS promoter inh 82.3* and PERK inhibitor -0.1.
For CCCCNc1nc(=S)n(-c2ccccc2)c(C)c1C(C)=O the results were Autophagy HCS inactive, Dynein transport -0.433, Ins promoter up -0.36 and PERK inhibitor 0.3.
`O=C(COc1ccccc1-c1ccccc1)NNC(=O)NC1CCCCC1` gave Autophagy HCS inactive, Dynein transport -0.0414, Ins promoter up 0.6 and PERK inhibitor 1.3.
O=C(CCNS(=O)(=O)c1cccs1)N1CCCCCC1 was read as Autophagy HCS active, Dynein transport 3.61, Ins promoter up -0.15, INS promoter inh 27.3 and PERK inhibitor 0.3.
CCCCCCCCCCCCOC(=O)C[N+](C)(C)C was read as Dynein transport -0.384, Ins promoter up -1.8 and PERK inhibitor 3.2*.
For CN(C)c1ccc(/C=C2\SC(=S)N(Nc3ncc(C(F)(F)F)cc3Cl)C2=O)cc1 the results were Autophagy HCS active, Dynein transport -5.01, INS promoter inh -62.8 and PERK inhibitor 1.1.
For CCCCCCN(C(=O)CCCCCN1C(=O)NC(c2ccc(-c3ccccc3)cc2)C(C(=O)OCc2ccccc2)=C1C)C(C)C(=O)NCCCC (stereo not given) the results were Autophagy HCS active, Dynein transport 0.501, Ins promoter up -0.33, INS promoter inh 0.0 and PERK inhibitor 1.8.
Screening COC(=O)c1nc2ccc(N3CCOCC3)cc2c(C)c1C(=O)OC returned Autophagy HCS active, Dynein transport 0.232, Ins promoter up -0.9 and PERK inhibitor -0.5.
Screening CCCOc1ccc(C2C(C(=O)OC)=CN(CCOC)C=C2C(=O)OC)cc1 returned Autophagy HCS inactive, Dynein transport 0.805, Ins promoter up 0.55, INS promoter inh 16.7 and PERK inhibitor -2.2.
O=C(O)CC(Cc1ccccc1)C(=O)NCC12CC3CC(CC(C3)C1)C2 (stereo not given) was read as Autophagy HCS inactive, Dynein transport -0.26, Ins promoter up 0.05 and PERK inhibitor 3.2*.
CC(=O)NCCc1cc2cc(C)c(C)cc2[nH]c1=O was read as Autophagy HCS inactive, Dynein transport 0.892, Ins promoter up 0.7, INS promoter inh -54.5 and PERK inhibitor -0.5.
